Measurements gathered from unrelated publications.
Protocols differ between the studies behind these lines.
Enoyl-[acyl-carrier-protein] reductase [NADPH] FabI: Enoyl-[acyl-carrier-protein] reductase [NADPH] FabI (Staphylococcus aureus, UniProt Q6GI75)
CYP1A1: Cytochrome P450 1A1 (CYP1A1, Homo sapiens, UniProt P04798)
BCL2L2: Bcl-2-like protein 2 (BCL2L2, Homo sapiens, UniProt Q92843)

Compound	target	assay	setting	Ki [nM]
N#Cc1cc(Br)ccc1Oc1ccc(Cl)cc1O	Enoyl-[acyl-carrier-protein] reductase [NADPH] FabI	enzyme activity, inhibitor	–	0.17
C#Cc1cccc(-c2cc(=O)c3ccccc3o2)c1	CYP1A1	enzyme activity, inhibitor, fluorescence	6 min, pH 7.6	41
NCCCC[C@H](NC(=O)[C@@H]1CCCN1C(=O)[C@@H]1CSSC[C@H](N)C(=O)N[C@@H](Cc2ccc(O)cc2)C(=O)N[C@@H](Cc2ccccc2)C(=O)N[C@@H](CCC(N)=O)C(=O)N[C@@H](CC(N)=O)C(=O)N1)C(=O)NCC(N)=O	Vasopressin V1a receptor (AVPR1A, Homo sapiens, UniProt P37288)	ligand displacement, radioligand	cell membranes	1.8
C[C@H]1Oc2cc(cnc2N)-c2c(nn(C)c2C#N)CN(C)C(=O)c2ccc(F)cc21	Dual specificity mitogen-activated protein kinase kinase 1 (MAP2K1, Homo sapiens, UniProt Q02750)	cell-free assay	lysate	128
CCc1cc(O)c(Oc2ccccc2)cc1F	Enoyl-[acyl-carrier-protein] reductase [NADPH] FabI	enzyme activity, inhibitor	–	0.09
O=C(O)CCC(NC(=O)NC(CCCCNC(=O)CCCCCCC(=O)NC(CCCCNC(=O)CN1CCN(CC(=O)O)CCN(CC(=O)O)CCN(CC(=O)O)CC1)C(=O)OCc1ccccc1)C(=O)O)C(=O)O (stereo not drawn)	Glutamate carboxypeptidase 2 (FOLH1, Homo sapiens, UniProt Q04609)	enzyme activity, inhibitor, fluorescence	–	2.9
CC[C@H](C)[C@H](NC(=O)[C@H](CCCCN)NC(=O)[C@H](CCCNC(=N)N)NC(=O)[C@H](CC(C)C)NC(=O)[C@H](CCC(N)=O)NC(=O)[C@H](C)NC(=O)[C@H](C)NC(=O)[C@H](Cc1ccccc1)NC(=O)[C@H](CCC(=O)O)NC(=O)[C@@H]1CCCN1C(=O)[C@@H]1CCCN1C(=O)[C@H](CC(C)C)NC(=O)[C@H](CCC(=O)O)NC(=O)[C@H](C)NC(C)=O)C(=O)NCC(=O)N[C@@H](CC(=O)O)C(=O)N[C@@H](CCCCN)C(=O)N[C@H](C(=O)N[C@@H](Cc1ccc(O)cc1)C(=O)N[C@@H](CS)C(N)=O)C(C)C	BCL2L2	ligand displacement, FP	–	~14000
C#Cc1ccc(-c2cc(=O)c3ccccc3o2)cc1	CYP1A1	enzyme activity, inhibitor, fluorescence	6 min, pH 7.6	39
CC[C@H](C)[C@H](NC(=O)[C@H](CCC(=O)O)NC(=O)[C@H](CC(=O)O)NC(=O)CNC(=O)[C@H](CC(C)C)NC(=O)[C@H](CCCNC(=N)N)NC(=O)[C@H](CCCNC(=N)N)NC(=O)[C@H](CC(C)C)NC(=O)CNC(=O)[C@H](CCC(N)=O)NC(=O)[C@@H](NC(=O)[C@H](CCSC)NC(=O)[C@H](Cc1c[nH]c2ccccc12)NC(=O)[C@@H](NC(=O)[C@H](CCC(=O)O)NC(=O)[C@@H]1CCCN1C(=O)[C@H](CCCNC(=N)N)NC(C)=O)[C@@H](C)CC)[C@@H](C)O)C(=O)N[C@@H](CC(N)=O)C(=O)N[C@@H](C)C(=O)N[C@@H](Cc1ccc(O)cc1)C(=O)N[C@@H](Cc1ccc(O)cc1)C(=O)N[C@@H](C)C(=O)N[C@@H](CCCNC(=N)N)C(N)=O	BCL2L2	ligand displacement, FP	–	1500
CCn1c(-c2nc3cc(C(=O)N4CCC[C@@H](N)C4)cc(OC)c3n2C)cc2cccnc21	Protein-arginine deiminase type-1 (PADI1, Homo sapiens, UniProt Q9ULC6)	enzyme activity, inhibitor	–	570000
CC(C)=CCc1c(O)cc(O)c2c1O[C@H](c1ccc(O)cc1)CC2=O	CYP1A1	enzyme activity, inhibitor, fluorescence	15 min, pH 7.4	200
CC[C@H](C)[C@H](NC(=O)[C@H](CCC(=O)O)NC(=O)[C@H](CC(=O)O)NC(=O)CNC(=O)[C@H](CC(C)C)NC(=O)[C@H](CCCNC(=N)N)NC(=O)[C@H](CCC(N)=O)NC(=O)[C@H](CC(C)C)NC(=O)[C@H](CO)NC(=O)[C@H](CCC(N)=O)NC(=O)[C@@H](NC(=O)[C@H](CC(C)C)NC(=O)[C@H](Cc1c[nH]c2ccccc12)NC(=O)[C@@H](NC(=O)[C@H](CCC(=O)O)NC(=O)[C@@H]1CCCN1C(=O)[C@H](CCCNC(=N)N)NC(C)=O)[C@@H](C)CC)[C@@H](C)O)C(=O)N[C@@H](CC(N)=O)C(=O)N[C@@H](C)C(=O)N[C@@H](Cc1ccc(O)cc1)C(=O)N[C@@H](Cc1ccc(O)cc1)C(=O)N[C@@H](C)C(=O)N[C@@H](CCCNC(=N)N)C(N)=O	Apoptosis regulator Bcl-2 (BCL2, Homo sapiens, UniProt P10415)	ligand displacement, FP	–	~2700
